# Experimental data taken from ChEMBL document CHEMBL4138308, “Simultaneous Targeting of RGD-Integrins and Dual Murine Double Minute Proteins in Glioblastoma Multiforme” (J Med Chem, 2018).
# pIC50: −log10 of the molar value. Calls of active or inactive are those of the source. The calls are words filed in the database; no cut-off is given here.
# Key:
# Protein Mdm4 = target: T1, Protein Mdm4 (Homo sapiens, UniProt O15151); assay: Displacement of p53 from MDM4 in human SHSY-5Y cells incubated for 10 mins by sandwich ELISA method; type: cell-based
# T1 sequence (O15151 whole entry): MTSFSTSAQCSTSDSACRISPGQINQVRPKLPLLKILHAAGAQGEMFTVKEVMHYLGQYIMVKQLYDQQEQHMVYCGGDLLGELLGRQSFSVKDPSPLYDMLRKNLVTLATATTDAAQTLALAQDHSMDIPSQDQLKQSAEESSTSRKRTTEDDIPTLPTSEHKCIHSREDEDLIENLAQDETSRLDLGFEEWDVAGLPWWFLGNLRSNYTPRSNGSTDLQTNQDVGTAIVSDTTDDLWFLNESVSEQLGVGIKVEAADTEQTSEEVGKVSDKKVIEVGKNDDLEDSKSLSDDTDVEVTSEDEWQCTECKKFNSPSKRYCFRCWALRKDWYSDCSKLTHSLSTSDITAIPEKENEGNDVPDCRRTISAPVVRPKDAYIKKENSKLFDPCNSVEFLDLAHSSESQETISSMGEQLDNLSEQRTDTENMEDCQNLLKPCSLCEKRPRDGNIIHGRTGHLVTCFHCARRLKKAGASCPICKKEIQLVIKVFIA
# Integrin alpha-V/beta-3 = Integrin alpha-V/beta-3 (Homo sapiens, UniProt P05106+P06756); assay: Inhibition of vitronectin binding to human alphaVbeta3 integrin after 1 hr by ELISA; type: protein-complex assay
# Sequence of Integrin alpha-V/beta-3 (P05106 27-788 limits assumed): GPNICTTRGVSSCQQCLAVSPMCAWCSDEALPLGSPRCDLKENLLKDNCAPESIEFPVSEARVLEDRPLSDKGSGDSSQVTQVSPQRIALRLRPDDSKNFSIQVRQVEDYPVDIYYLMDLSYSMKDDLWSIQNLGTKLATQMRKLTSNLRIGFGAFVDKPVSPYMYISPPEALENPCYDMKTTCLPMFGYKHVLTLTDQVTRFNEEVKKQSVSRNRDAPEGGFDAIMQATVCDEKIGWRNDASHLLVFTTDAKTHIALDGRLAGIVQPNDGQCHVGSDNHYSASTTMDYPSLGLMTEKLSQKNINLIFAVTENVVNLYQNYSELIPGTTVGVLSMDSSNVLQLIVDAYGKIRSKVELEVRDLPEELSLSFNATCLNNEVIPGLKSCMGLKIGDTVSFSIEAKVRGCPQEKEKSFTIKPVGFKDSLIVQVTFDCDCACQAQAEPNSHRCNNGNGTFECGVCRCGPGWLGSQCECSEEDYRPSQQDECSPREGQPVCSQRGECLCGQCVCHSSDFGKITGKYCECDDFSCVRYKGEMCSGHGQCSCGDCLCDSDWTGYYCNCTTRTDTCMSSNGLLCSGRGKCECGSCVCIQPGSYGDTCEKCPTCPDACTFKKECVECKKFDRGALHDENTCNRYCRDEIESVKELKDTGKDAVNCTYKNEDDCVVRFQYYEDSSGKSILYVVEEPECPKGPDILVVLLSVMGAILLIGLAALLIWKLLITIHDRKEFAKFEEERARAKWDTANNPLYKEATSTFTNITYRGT
# Sequence of Integrin alpha-V/beta-3 (P06756 31-889 limits assumed): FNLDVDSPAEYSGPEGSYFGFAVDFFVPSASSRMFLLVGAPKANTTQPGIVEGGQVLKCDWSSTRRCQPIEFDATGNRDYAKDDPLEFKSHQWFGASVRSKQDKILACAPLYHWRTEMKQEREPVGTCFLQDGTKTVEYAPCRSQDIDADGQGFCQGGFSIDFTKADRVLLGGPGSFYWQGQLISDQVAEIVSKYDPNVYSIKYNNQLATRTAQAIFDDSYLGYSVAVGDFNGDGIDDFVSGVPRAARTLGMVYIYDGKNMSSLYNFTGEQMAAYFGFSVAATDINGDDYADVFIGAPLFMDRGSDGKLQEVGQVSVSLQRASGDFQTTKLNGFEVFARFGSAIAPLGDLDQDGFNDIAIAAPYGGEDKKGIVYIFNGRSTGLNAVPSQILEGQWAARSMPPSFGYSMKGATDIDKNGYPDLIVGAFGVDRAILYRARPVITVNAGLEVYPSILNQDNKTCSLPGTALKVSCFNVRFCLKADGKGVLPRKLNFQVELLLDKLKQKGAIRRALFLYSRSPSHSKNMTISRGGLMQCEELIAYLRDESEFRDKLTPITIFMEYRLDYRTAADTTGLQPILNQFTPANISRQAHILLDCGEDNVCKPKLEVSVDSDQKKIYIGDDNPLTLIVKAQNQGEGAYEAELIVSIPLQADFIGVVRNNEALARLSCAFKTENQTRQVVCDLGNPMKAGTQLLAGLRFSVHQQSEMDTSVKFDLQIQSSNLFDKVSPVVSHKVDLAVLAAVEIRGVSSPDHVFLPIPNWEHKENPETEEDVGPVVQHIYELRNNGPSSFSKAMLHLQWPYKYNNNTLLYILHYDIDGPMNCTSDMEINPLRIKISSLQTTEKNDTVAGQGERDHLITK
# Sequence of Integrin alpha-V/beta-3 (P06756 891-1048 limits assumed): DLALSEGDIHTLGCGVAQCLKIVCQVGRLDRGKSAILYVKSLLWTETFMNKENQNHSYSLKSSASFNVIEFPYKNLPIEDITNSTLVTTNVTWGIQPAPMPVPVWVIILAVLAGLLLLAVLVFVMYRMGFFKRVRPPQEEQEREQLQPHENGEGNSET
# Summary of the method: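 Plates coated overnight at 4 °C with vitronectin 1.0 μg/mL in carbonate buffer pH 9.6, blocked 1 h with TSB (Ca2+, Mg2+, Mn2+, 1% BSA). Soluble human αvβ3 (final 1.0 μg/mL) with inhibitor (final 0.128–400 nM) 1 h at room temperature; detection by anti-CD51/61 then peroxidase secondary, absorbance 405 nm. Duplicates; IC50 from curve inflection point; internal standard per plate.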
# Integrin alpha-5/beta-1 = Integrin alpha-5/beta-1 (Homo sapiens, UniProt P05556+P08648); assay: Inhibition of fibronectin binding to soluble alpha5beta1 integrin (unknown origin) after 1 hr by ELISA; type: protein-complex assay
# Sequence of Integrin alpha-5/beta-1 (P05556 21-798 limits assumed): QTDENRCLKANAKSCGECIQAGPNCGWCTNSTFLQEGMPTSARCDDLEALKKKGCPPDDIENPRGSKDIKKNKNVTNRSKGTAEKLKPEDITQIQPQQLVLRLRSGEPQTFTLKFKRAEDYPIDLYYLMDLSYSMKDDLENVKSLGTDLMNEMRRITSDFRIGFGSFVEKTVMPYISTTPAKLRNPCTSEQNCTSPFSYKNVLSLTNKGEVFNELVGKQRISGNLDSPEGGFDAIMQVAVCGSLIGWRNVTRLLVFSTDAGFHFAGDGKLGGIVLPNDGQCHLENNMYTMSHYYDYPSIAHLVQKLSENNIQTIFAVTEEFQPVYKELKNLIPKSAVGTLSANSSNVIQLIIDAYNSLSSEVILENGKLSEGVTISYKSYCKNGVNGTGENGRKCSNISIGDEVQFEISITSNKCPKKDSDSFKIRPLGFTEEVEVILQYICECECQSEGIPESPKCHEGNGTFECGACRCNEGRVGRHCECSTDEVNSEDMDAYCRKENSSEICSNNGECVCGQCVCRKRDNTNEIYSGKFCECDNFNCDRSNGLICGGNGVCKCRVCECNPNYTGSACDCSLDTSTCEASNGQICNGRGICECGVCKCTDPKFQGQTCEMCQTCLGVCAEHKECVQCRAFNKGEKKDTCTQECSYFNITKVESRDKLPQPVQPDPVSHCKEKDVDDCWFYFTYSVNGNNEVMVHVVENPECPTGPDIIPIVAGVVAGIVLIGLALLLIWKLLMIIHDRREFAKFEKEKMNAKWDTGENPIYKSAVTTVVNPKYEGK
# Sequence of Integrin alpha-5/beta-1 (P08648 42-894 limits assumed): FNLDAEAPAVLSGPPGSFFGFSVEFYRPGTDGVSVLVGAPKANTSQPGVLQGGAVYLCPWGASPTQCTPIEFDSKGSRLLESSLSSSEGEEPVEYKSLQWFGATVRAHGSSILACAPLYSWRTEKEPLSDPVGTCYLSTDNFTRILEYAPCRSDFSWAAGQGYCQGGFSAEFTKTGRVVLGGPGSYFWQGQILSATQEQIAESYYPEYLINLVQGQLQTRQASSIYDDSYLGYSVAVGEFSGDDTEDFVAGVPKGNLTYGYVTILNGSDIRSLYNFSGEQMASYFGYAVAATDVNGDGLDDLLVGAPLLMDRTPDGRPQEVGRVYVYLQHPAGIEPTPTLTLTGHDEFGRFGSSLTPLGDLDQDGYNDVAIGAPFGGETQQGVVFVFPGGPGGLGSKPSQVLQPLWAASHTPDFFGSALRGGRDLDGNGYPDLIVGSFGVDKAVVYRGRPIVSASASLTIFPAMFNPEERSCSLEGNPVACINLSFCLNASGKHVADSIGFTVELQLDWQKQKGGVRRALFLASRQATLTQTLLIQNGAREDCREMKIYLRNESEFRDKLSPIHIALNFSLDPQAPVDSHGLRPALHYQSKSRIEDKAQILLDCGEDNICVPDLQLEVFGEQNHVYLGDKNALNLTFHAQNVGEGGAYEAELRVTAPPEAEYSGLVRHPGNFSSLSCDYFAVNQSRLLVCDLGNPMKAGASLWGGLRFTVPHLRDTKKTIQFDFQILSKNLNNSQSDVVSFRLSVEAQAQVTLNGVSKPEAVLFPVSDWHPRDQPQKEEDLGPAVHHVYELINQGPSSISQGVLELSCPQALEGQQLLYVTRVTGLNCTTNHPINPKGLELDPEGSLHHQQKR
# Sequence of Integrin alpha-5/beta-1 (P08648 895-1049 limits assumed): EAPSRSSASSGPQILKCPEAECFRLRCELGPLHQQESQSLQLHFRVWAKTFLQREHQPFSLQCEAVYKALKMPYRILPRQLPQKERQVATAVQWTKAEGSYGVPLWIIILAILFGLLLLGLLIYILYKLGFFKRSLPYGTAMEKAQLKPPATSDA
# U-87 MG [1] = assay: Anti-invasive activity in human U87MG cells at 10 uM after 24 hrs by transwell assay; type: functional
# Summary of the method: (§1)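 U87MG cells suspended in serum-free medium (60,000 cells), treated at 10 μM (each agent at 10 μM when combined), placed in upper chamber of Matrigel-coated (0.32 mg/mL) transwell; lower chamber RPMI with 10% FBS. Invasion 24 h at 37 °C; cells on lower membrane surface fixed with p-formaldehyde, crystal violet stained, counted in five random fields per filter. Mean ± SEM vs DMSO control.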
# U-87 MG [2] = assay: Antiproliferative activity against human U87MG cells at 100 nM after 72 hrs in presence of alphaVbeta3 inhibitor cilengitide and MDM4 inhibitor SJ-1722550 by MTS assay; type: functional, cell-based; settings: U-87MG ATCC
# Summary of the method: (§2)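 Cells seeded ~5000 cells/cm2, after 24 h medium replaced with compound in DMSO (DMSO 1% v/v in controls), alone or in combination at 100 nM each, or concentration series (U87MG 1–100 nM). 72 h exposure; proliferation read by MTS, expressed as % of DMSO control (mean ± SEM, N = 3); IC50 from sigmoid dose–response fit.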
# U-87 MG [3] = assay: Antiproliferative activity against human U87MG cells at 100 nM after 72 hrs by MTS assay; type: functional, cell-based; settings: U-87MG ATCC; summary of the method: as §2
# U-87 MG [4] = assay: Antiproliferative activity against human U87MG cells at 100 nM after 72 hrs in presence of alphaVbeta3 inhibitor cilengitide by MTS assay; type: functional, cell-based; settings: U-87MG ATCC; summary of the method: as §2
# U-87 MG [5] = assay: Anti-invasive activity in human U87MG cells at 10 uM after 24 hrs in presence of MDM4 inhibitor SJ-1722550 and alphaVbeta3 inhibitor cilengitide by transwell assay; type: functional, cell-based; settings: U-87MG ATCC; summary of the method: as §1
# [6] = target: T2, Protein Mdm4 (Homo sapiens) (UniProt O15151); assay: Inhibition of MDM4 in human U87MG cells assessed as increase in MDM2 mRNA expression at 100 nM after 8 hrs in presence of MDM2 inhibitor nutlin-3 by RT-PCR method; type: cell-based
# T2 sequence (whole entry): T1 sequence (O15151 whole entry)
# Summary of the method: (§3)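 U87MG cells exposed to agents at 100 nM, alone or combined, for 8 or 24 h; total RNA extracted, cDNA made from 500 ng RNA, MDM2, PUMA and p21 transcripts quantified by real-time PCR. Data as % of DMSO control, mean ± SEM, N = 3.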
# [7] = target: T2, Protein Mdm4 (Homo sapiens); assay: Inhibition of MDM4 in human U87MG cells assessed as increase in PUMA mRNA expression at 100 nM after 24 hrs in presence of MDM2 inhibitor nutlin-3 by RT-PCR method; type: cell-based; summary of the method: as §3
# U-87 MG [8] = assay: Antiproliferative activity against human U87MG cells at 100 nM after 72 hrs in presence of alphaVbeta3 inhibitor cilengitide and MDM2 inhibitor nutlin-3 by MTS assay; type: functional, cell-based; settings: U-87MG ATCC; summary of the method: as §2
# [9] = target: T2, Protein Mdm4 (Homo sapiens); assay: Inhibition of MDM4 in human U87MG cells assessed as increase in p53 accumulation at 100 nM after 24 hrs in presence of MDM2 inhibitor nutlin-3 by Western blot method; type: cell-based
# Summary of the method: (§4)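 U87MG cells treated 24 h with agents at 100 nM, alone or combined; 40 μg lysate protein resolved by SDS-PAGE, immunoblotted for p53 with GAPDH loading control; bands quantified by densitometry as % of DMSO control (mean ± SEM, N = 3).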
# [10] = target: T2, Protein Mdm4 (Homo sapiens); assay: Inhibition of MDM4 in human U87MG cells assessed as increase in MDM2 mRNA expression at 100 nM after 8 hrs in presence of MDM2 inhibitor nutlin-3 and alphaVbeta3 inhibitor cilengitide by RT-PCR method; type: cell-based; summary of the method: as §3
# [11] = target: T2, Protein Mdm4 (Homo sapiens); assay: Inhibition of MDM4 in human U87MG cells assessed as increase in p53 accumulation at 100 nM after 24 hrs in presence of MDM2 inhibitor nutlin-3 and alphaVbeta3 inhibitor cilengitide by Western blot method; type: cell-based; summary of the method: as §4
# U-87 MG [12] = assay: Anti-invasive activity in human U87MG cells at 10 uM after 24 hrs in presence of MDM2 inhibitor nutlin-3 and alphaVbeta3 inhibitor cilengitide by transwell assay; type: functional, cell-based; settings: U-87MG ATCC; summary of the method: as §1
# [13] = target: T2, Protein Mdm4 (Homo sapiens); assay: Inhibition of MDM4 in human U87MG cells assessed as increase in p21 mRNA expression at 100 nM after 24 hrs by RT-PCR method; type: cell-based; summary of the method: as §3
# MDM4 (Homo sapiens) = MDM4 (Homo sapiens) (UniProt O15151); assay: Inhibition of MDM4 in human U87MG cells assessed as increase in PUMA mRNA expression at 100 nM after 24 hrs in presence of MDM2 inhibitor nutlin-3 and alphaVbeta3 inhibitor cilengitide by RT-PCR method
# [14] = target: T2, Protein Mdm4 (Homo sapiens); assay: Inhibition of MDM4 in human U87MG cells assessed as increase in PUMA mRNA expression at 100 nM after 24 hrs by RT-PCR method; type: cell-based; summary of the method: as §3
# [15] = target: T2, Protein Mdm4 (Homo sapiens); assay: Inhibition of MDM4 in human U87MG cells assessed as increase in PUMA mRNA expression at 100 nM after 24 hrs in presence of alphaVbeta3 inhibitor cilengitide by RT-PCR method; type: cell-based; summary of the method: as §3
# [16] = target: E3 ubiquitin-protein ligase Mdm2 (Homo sapiens, UniProt Q00987); assay: Displacement of p53 from MDM2 in human U87MG cells incubated for 10 mins by sandwich ELISA method; type: cell-based
# Sequence of E3 ubiquitin-protein ligase Mdm2 (Q00987 whole entry): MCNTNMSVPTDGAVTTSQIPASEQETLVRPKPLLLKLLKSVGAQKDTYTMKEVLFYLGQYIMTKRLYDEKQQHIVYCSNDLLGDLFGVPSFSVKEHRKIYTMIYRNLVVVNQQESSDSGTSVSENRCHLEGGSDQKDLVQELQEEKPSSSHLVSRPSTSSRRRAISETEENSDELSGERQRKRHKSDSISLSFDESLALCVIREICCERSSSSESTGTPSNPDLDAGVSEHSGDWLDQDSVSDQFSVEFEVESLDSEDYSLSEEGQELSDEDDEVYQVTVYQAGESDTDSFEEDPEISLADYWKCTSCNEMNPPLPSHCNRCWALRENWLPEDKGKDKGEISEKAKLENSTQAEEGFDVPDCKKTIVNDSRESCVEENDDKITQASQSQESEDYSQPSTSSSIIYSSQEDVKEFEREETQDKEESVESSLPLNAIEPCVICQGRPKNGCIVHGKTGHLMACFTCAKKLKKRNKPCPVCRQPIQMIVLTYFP
# U-87 MG [17] = assay: Antiproliferative activity against human U87MG cells after 72 hrs by MTS assay
# Homo sapiens [18] = species: Homo sapiens; settings: 100 nM
# T98G [19] = assay: Antiproliferative activity against human T98G cells harboring p53 mutant at nanomolar concentration after 72 hrs by MTS assay; type: functional, cell-based; summary of the method: as §2
# Homo sapiens [20] = species: Homo sapiens; settings: 100 nM; remark: listed apart in the source
# Homo sapiens [21] = species: Homo sapiens; settings: 100 nM; remark: listed apart in the source
# Homo sapiens [22] = species: Homo sapiens; settings: 100 nM; remark: listed apart in the source
# T98G [23] = assay: Antiproliferative activity against human T98G cells harboring p53 mutant at micromolar concentration after 72 hrs by MTS assay; type: functional, cell-based; summary of the method: as §2
# Homo sapiens [24] = species: Homo sapiens; settings: 100 nM; remark: listed apart in the source
smiles,measurement,setting,value
N=C(N)Nc1cccc(C(=O)NCC(=O)N[C@@H](CC(=O)O)C(=O)NCc2cccc(-c3ccccc3)c2)c1,pIC50,Protein Mdm4,< 6.00
same,pIC50,Integrin alpha-V/beta-3,8.92
same,pIC50,Integrin alpha-5/beta-1,7.74
N=C(N)Nc1cccc(C(=O)NCC(=O)N[C@@H](CC(=O)O)C(=O)NCCc2ccccc2)c1,pIC50,Integrin alpha-V/beta-3,8.55
same,pIC50,Integrin alpha-5/beta-1,7.55
N=C(N)Nc1cccc(C(=O)NCC(=O)N[C@@H](CC(=O)O)C(=O)NCc2ccc(-c3ccccc3)cc2)c1,pIC50,Protein Mdm4,< 6.00
same,pIC50,Integrin alpha-V/beta-3,8.77
same,pIC50,Integrin alpha-5/beta-1,7.39
COc1ccc(C2=N[C@H](c3ccc(Cl)cc3)[C@H](c3ccc(Cl)cc3)N2C(=O)N2CCNC(=O)C2)c(OC(C)C)c1,Activity,U-87 MG [1]; U-87MG ATCC,inactive
same,Activity,U-87 MG [2],Active
same,Activity,U-87 MG [3],inactive
same,Activity,U-87 MG [4],Active
same,Activity,U-87 MG [5],Active
CCOc1cc(/C=C2\C(=O)N(c3ccccc3)N=C2C)cc(Cl)c1OCC(=O)OC,inhibition,[6],Active
same,inhibition,[7],Active
same,Activity,U-87 MG [8],Active
same,inhibition,[9],Active
same,inhibition,[10],Active
same,inhibition,[11],Active
same,Activity,U-87 MG [12],Active
same,inhibition,[13],Active
same,inhibition,MDM4 (Homo sapiens),Active
same,inhibition,[14],Active
same,inhibition,[15],Active
same,Activity,U-87 MG [3],inactive
N=C(N)Nc1cccc(C(=O)NCC(=O)N[C@@H](CC(=O)O)C(=O)Nc2ccccc2)c1,pIC50,Protein Mdm4,< 6.00
same,pIC50,[16],< 6.00
same,pIC50,Integrin alpha-V/beta-3,9.68
same,pIC50,Integrin alpha-5/beta-1,7.89
N=C(N)Nc1cccc(C(=O)NCC(=O)N[C@@H](CC(=O)O)C(=O)NC(c2ccccc2)c2ccccc2)c1,Activity,U-87 MG [1],80%
same,pIC50,U-87 MG [17],6.94
same,inhibition,Homo sapiens [18],inactive
same,Activity,T98G [19],inactive
same,inhibition,Homo sapiens [20],Active
same,pIC50,Integrin alpha-V/beta-3,8.85
same,inhibition,Homo sapiens [21],Active
same,inhibition,Homo sapiens [22],Active
same,pIC50,Integrin alpha-5/beta-1,7.66
same,Activity,T98G [23],Active
same,inhibition,Homo sapiens [24],Active
N=C(N)Nc1cccc(C(=O)NCC(=O)N[C@@H](CC(=O)O)C(=O)NCCc2c[nH]c3ccccc23)c1,pIC50,Protein Mdm4,< 6.00
same,pIC50,Integrin alpha-V/beta-3,8.40
same,pIC50,Integrin alpha-5/beta-1,7.44
N=C(N)Nc1cccc(C(=O)NCC(=O)N[C@@H](CC(=O)O)C(=O)NCc2ccc(Cl)cc2)c1,pIC50,Integrin alpha-V/beta-3,8.89
same,pIC50,Integrin alpha-5/beta-1,7.32
